Experimental data from ChEMBL document CHEMBL3407352, “Identification of anthranilamide derivatives as potential factor Xa inhibitors: drug design, synthesis and biological evaluation” (Eur J Med Chem, 2015).

Biological target: Prothrombin (Homo sapiens, UniProt P00734)
Test: Inhibition of human thrombin using acromogenic substrate S-2238 preincubated for 30 mins before substrate addition measured after 20 mins by spectrophotometry
Summary of the method: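 Compounds prepared at 10 mM, serially diluted to twelve concentrations in 50 mM Tris-Cl, 100 mM NaCl, 0.1% BSA, pH 7.4; mixed with enzyme (final: human fXa 0.003 U/mL; human thrombin 0.125 U/mL), incubated 30 min at 37 °C. Reaction started with chromogenic substrate (fXa: S-2222; thrombin: S-2238), monitored continuously 20 min at 405 nm; IC50 from mean of duplicates.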

| SMILES | IC50 [nM] |
| --- | --- |
| COc1ccc(NC(=O)c2ccc(Cl)cc2)c(C(=O)Nc2ccc(N3CCCCC3=O)cc2)c1 | 48000 |
| COc1ccc(NC(=O)c2ccc(C(=N)N(C)C)cc2)c(C(=O)Nc2ccc(Cl)cn2)c1 [BETRIXABAN] | 18000 |

Biological target: Coagulation factor X (Homo sapiens, UniProt P00742)
Test: Inhibition of human factor 10a using acromogenic substrate S-2222 preincubated for 30 mins before substrate addition measured after 20 mins by spectrophotometry

Coagulation factor X, sequence (P00742 41-179 limits assumed): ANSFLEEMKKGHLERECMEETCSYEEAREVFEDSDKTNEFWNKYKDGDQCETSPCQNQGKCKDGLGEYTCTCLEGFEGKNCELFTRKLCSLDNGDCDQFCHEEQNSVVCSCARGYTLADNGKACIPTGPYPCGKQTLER
Coagulation factor X, sequence (P00742 235-488 limits assumed): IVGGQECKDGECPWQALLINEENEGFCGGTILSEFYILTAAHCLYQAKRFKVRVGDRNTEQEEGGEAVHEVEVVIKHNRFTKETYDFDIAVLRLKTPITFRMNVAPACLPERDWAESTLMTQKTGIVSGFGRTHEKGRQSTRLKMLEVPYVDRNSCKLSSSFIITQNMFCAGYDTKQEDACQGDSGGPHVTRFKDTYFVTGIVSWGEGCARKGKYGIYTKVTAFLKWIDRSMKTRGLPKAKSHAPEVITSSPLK

| SMILES | IC50 [nM] | Ki [nM] |
| --- | --- | --- |
| CN1CCC2N=C(C(=O)N[C@@H]3CCCC[C@@H]3CNC(=O)c3ccc(Cl)s3)SC2C1 (stereo partly drawn) | 27 | – |
| COc1ccc(NC(=O)C(=O)Nc2ccccc2Cl)c(C(=O)Nc2ccc(N3CCOCC3=O)cc2)c1 | 798 | – |
| COc1ccc(NC(=O)C(=O)Nc2ccc(OC)cc2C(=O)Nc2ccc(N3CCOCC3=O)cc2)cc1 | 612 | – |
| COc1cccc(C(=O)Nc2ccc(OC)cc2C(=O)Nc2ccc(N3CCCCC3=O)cc2)c1 | 378 | – |
| COc1ccc(NC(=O)C(=O)Nc2cccc(Cl)c2)c(C(=O)Nc2ccc(N3CCOCC3=O)cc2)c1 | 621 | – |
| COc1ccc(NC(=O)C(=O)Nc2ccccc2)c(C(=O)Nc2ccc(N3CCOCC3=O)cc2)c1 | 1120 | – |
| COc1ccc(NC(=O)c2cccc(Cl)c2)c(C(=O)Nc2ccc(N3CCCCC3=O)cc2)c1 | 183 | – |
| COc1ccc(NC(=O)C(=O)Nc2ccc(F)cc2)c(C(=O)Nc2ccc(N3CCOCC3=O)cc2)c1 | 678 | – |
| COc1ccc(NC(=O)c2ccccc2)c(C(=O)Nc2ccc(N3CCCCC3=O)cc2)c1 | 521 | – |
| COc1ccc(NC(=O)c2ccc(Cl)cc2)c(C(=O)Nc2ccc(N3CCCCC3=O)cc2)c1 | 23 | – |
| C[C@@H](C(=O)N1CCOCC1)N1CC[C@H](NS(=O)(=O)C2=Nc3ccc(Cl)cc3C2)C1=O | – | 90 |
| COc1ccc(NC(=O)C(=O)Nc2ccc(Cl)cc2)c(C(=O)Nc2ccc(N3CCOCC3=O)cc2)c1 | 452 | – |
| COc1ccc(NC(=O)C(=O)Nc2ccc(Cl)cn2)c(C(=O)Nc2ccc(N3CCOCC3=O)cc2)c1 | 298 | – |
| COc1ccc(NC(=O)C(=O)Nc2ccccc2OC)c(C(=O)Nc2ccc(N3CCOCC3=O)cc2)c1 | 828 | – |

System: not listed separately
Test: Anticoagulant activity in plasma (unknown origin) assessed as concentration required to double the time for fibrin formation
Assay type: functional
Summary of the method: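 Clotting times in plasma on automatic coagulometer per manufacturer's instructions; increasing inhibitor concentrations or solvent added to plasma, incubated 3 min at 37 °C, clotting times compared with appropriate control plasma.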

| SMILES | Activity [µM] |
| --- | --- |
| COc1ccc(NC(=O)c2ccc(Cl)cc2)c(C(=O)Nc2ccc(N3CCCCC3=O)cc2)c1 | 8.7 |
| COc1ccc(NC(=O)c2ccc(C(=N)N(C)C)cc2)c(C(=O)Nc2ccc(Cl)cn2)c1 [BETRIXABAN] | 2.4 |
